# ChEMBL document CHEMBL1275442, “Pharmacokinetics and tissue distribution of anidulafungin in rats” (Antimicrob Agents Chemother, 2008)
# Columns and labels:
# Muscle tissue [1] = test: Tmax in F344 rat muscle assessed as total compound-derived radioactivity at 5 mg/kg, iv administered as single bolus dose […]; assay type: ADME, organism-based; set-up: dose 5 mg/kg, route intravenous; conditions: in vivo
# Procedure, shortened: (§1)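 Male F344 rats, 10 to 11 weeks old and 223.6 to 243.8 g, got one iv dose of [14C]anidulafungin at 5 mg/kg over about 5 min. Blood, CSF, kidney, liver, lung, quadriceps, spleen and skin were sampled predose and at 0.083 to 72 h, 3 rats per time. Total radioactivity (parent plus metabolites) was measured by liquid scintillation counting. Parameters were noncompartmental, from a composite mean profile.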
# Muscle tissue [2] = test: Drug level in Long Evans rat muscle assessed as radioactivity per gram of tissue at 5 mg/kg, iv administered as single bolus dose measured 72 hrs postdose by autoradiography; assay type: ADME, organism-based; set-up: dose 5 mg/kg, route intravenous; conditions: in vivo
# Procedure, shortened: (§2)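 Male pigmented Long Evans (HsdBlu:LE) rats, 7.5 weeks old and 202 to 217 g, got a single iv dose of [14C]anidulafungin at 5 mg/kg. One rat per time point (0.5, 6, 12, 24, 72, 168 h) was euthanised by isoflurane and cardiac-puncture exsanguination. Sagittal whole-body sections were quantified by phosphorimaging. Samples were thickness-corrected, and concentrations (μg eq/g) were interpolated from least-squares standard curves.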
# Muscle tissue [3] = test: Drug level in Long Evans rat muscle assessed as radioactivity per gram of tissue at 5 mg/kg, iv administered as single bolus dose measured 24 hrs postdose by autoradiography; assay type: ADME, organism-based; set-up: dose 5 mg/kg, route intravenous; conditions: in vivo; procedure, shortened: as §2
# Lung [4] = test: Drug level in Long Evans rat lung assessed as radioactivity per gram of tissue at 5 mg/kg, iv administered as single bolus dose measured 6 hrs postdose by autoradiography; assay type: ADME, organism-based; set-up: dose 5 mg/kg, route intravenous; conditions: in vivo
# Procedure, shortened: (§3)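 Male pigmented Long Evans (HsdBlu:LE) rats, 7.5 weeks old, 202 to 217 g, single iv [¹⁴C]anidulafungin; one rat per sampling time. Euthanized by isoflurane and cardiac-puncture exsanguination. Sagittal whole-body sections quantified by phosphorimaging autoradiography, single samples corrected for section thickness across multiple sections per tissue. Concentrations (μg eq/g drug-derived radioactivity) interpolated from least-squares standard curves per scan.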
# Zone of skin [5] = test: AUC (0 to 24 hrs) in F344 rat skin assessed as total compound-derived radioactivity per gram of tissue at 5 mg/kg, iv administered as single bolus dose […]; assay type: ADME, organism-based; set-up: time < 24 hr, dose 5 mg/kg, route intravenous; conditions: in vivo
# Procedure, shortened: (§4)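 Same F344 study: single 5 mg/kg IV [¹⁴C]anidulafungin given over about 5 min. Total drug-derived radioactivity (parent plus metabolites) counted by liquid scintillation, in […]. Noncompartmental analysis of the composite mean profile.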
# [6] = Cmax in F344 rat spleen at 5 mg/kg, iv administered as single bolus dose after 30 min by HPLC method; assay type: ADME, organism-based; set-up: dose 5 mg/kg, route intravenous
# Procedure, shortened: (§5)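 Male F344 rats, 10–11 weeks, 223.6–243.8 g, given one IV dose of [¹⁴C]anidulafungin, 5 mg/kg, over about 5 min. Tissues and blood sampled at 0.083–72 h (n = 3 rats per time). Parent drug measured by HPLC; LLOQ/ULOQ were 20/5,120 ng/ml for plasma and 220/56,320 ng/g for tissue. Noncompartmental parameters taken from the composite mean profile.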
# Muscle tissue [7] = test: Drug level in Long Evans rat muscle assessed as radioactivity per gram of tissue at 5 mg/kg, iv administered as single bolus dose measured 12 hrs postdose by autoradiography; assay type: ADME, organism-based; set-up: dose 5 mg/kg, route intravenous; conditions: in vivo; procedure, shortened: as §3
# Blood = test: Drug level in Long Evans rat blood assessed as radioactivity per gram of tissue at 5 mg/kg, iv administered as single bolus dose measured 12 hrs postdose by autoradiography; assay type: ADME, organism-based; set-up: dose 5 mg/kg, route intravenous; conditions: in vivo; procedure, shortened: as §3
# Zone of skin [8] = test: Cmax in F344 rat skin assessed as total compound-derived radioactivity per gram of tissue at 5 mg/kg, iv administered as single bolus dose […]; assay type: ADME, organism-based; set-up: dose 5 mg/kg, route intravenous; conditions: in vivo; procedure, shortened: as §4
# Kidney [9] = test: Drug level in Long Evans rat kidney assessed as low disposition of radioactivity per gram of tissue at 5 mg/kg, iv administered as single bolus dose measured 6 hrs postdose by autoradiography; assay type: ADME, organism-based; set-up: dose 5 mg/kg, route intravenous; conditions: in vivo; procedure, shortened: as §3
# Kidney [10] = test: Drug level in Long Evans rat kidney assessed as high disposition of radioactivity per gram of tissue at 5 mg/kg, iv administered as single bolus dose measured 24 hrs postdose by autoradiography; assay type: ADME, organism-based; set-up: dose 5 mg/kg, route intravenous; conditions: in vivo; procedure, shortened: as §3
# Zone of skin [11] = test: Drug level in Long Evans rat skin assessed as radioactivity per gram of tissue at 5 mg/kg, iv administered as single bolus dose measured 0.5 hrs postdose by autoradiography; assay type: ADME, organism-based; set-up: dose 5 mg/kg, route intravenous; conditions: in vivo; procedure, shortened: as §2
# Kidney [12] = test: Drug level in Long Evans rat kidney assessed as low disposition of radioactivity per gram of tissue at 5 mg/kg, iv administered as single bolus dose measured 12 hrs postdose by autoradiography; assay type: ADME, organism-based; set-up: dose 5 mg/kg, route intravenous; conditions: in vivo; procedure, shortened: as §3
# [13] = Cmax in F344 rat skin at 5 mg/kg, iv administered as single bolus dose after 30 min by HPLC method; assay type: ADME, organism-based, Zone of skin; set-up: dose 5 mg/kg, route intravenous; procedure, shortened: as §5
# Zone of skin [14] = test: Drug level in Long Evans rat skin assessed as radioactivity per gram of tissue at 5 mg/kg, iv administered as single bolus dose measured 72 hrs postdose by autoradiography; assay type: ADME, organism-based; set-up: dose 5 mg/kg, route intravenous; conditions: in vivo; procedure, shortened: as §2
# Cerebrospinal fluid = test: Half life in F344 rat cerebrospinal fluid assessed as total compound-derived radioactivity at 5 mg/kg, iv administered as single bolus dose […]; assay type: ADME, organism-based; set-up: dose 5 mg/kg, route intravenous; conditions: in vivo; procedure, shortened: as §1
# Lung [15] = test: Drug level in Long Evans rat lung assessed as radioactivity per gram of tissue at 5 mg/kg, iv administered as single bolus dose measured 12 hrs postdose by autoradiography; assay type: ADME, organism-based; set-up: dose 5 mg/kg, route intravenous; conditions: in vivo; procedure, shortened: as §3
# Kidney [16] = test: Drug level in Long Evans rat kidney assessed as low disposition of radioactivity per gram of tissue at 5 mg/kg, iv administered as single bolus dose measured 24 hrs postdose by autoradiography; assay type: ADME, organism-based; set-up: dose 5 mg/kg, route intravenous; conditions: in vivo; procedure, shortened: as §3
# Kidney [17] = test: Cmax in F344 rat kidney assessed as total compound-derived radioactivity per gram of tissue at 5 mg/kg, iv administered as single bolus dose after 30 mins by HPLC method; assay type: ADME, organism-based; set-up: dose 5 mg/kg, route intravenous; conditions: in vivo, 0.5 h; procedure, shortened: as §4
# [18] = Cmax in F344 rat lung at 5 mg/kg, iv administered as single bolus dose after 5 min by HPLC method; assay type: ADME, organism-based; set-up: dose 5 mg/kg, route intravenous; procedure, shortened: as §5
# [19] = Tmax in F344 rat skin at 5 mg/kg, iv administered as single bolus dose by HPLC method; assay type: ADME, organism-based, Zone of skin; set-up: dose 5 mg/kg, route intravenous
# Procedure, shortened: (§6)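 F344 males, 10 to 11 weeks old and 223.6 to 243.8 g, got a single 5 mg/kg iv dose of [14C]anidulafungin over about 5 min. Plasma and tissues were collected predose and at 0.083 to 72 h, n = 3 per time point. Parent drug was quantified by HPLC-UV, with LLOQ/ULOQ of 20/5,120 ng/ml in plasma and 220/56,320 ng/g in tissue. Noncompartmental parameters came from a composite mean concentration-time profile.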
# Spleen = test: Drug level in Long Evans rat spleen assessed as radioactivity per gram of tissue at 5 mg/kg, iv administered as single bolus dose measured 12 hrs postdose by autoradiography; assay type: ADME, organism-based; set-up: dose 5 mg/kg, route intravenous; conditions: in vivo; procedure, shortened: as §2
# Liver [20] = test: AUC (0 to infinity) in F344 rat liver assessed as total compound-derived radioactivity per gram of tissue at 5 mg/kg, iv administered as single bolus dose […]; assay type: ADME, organism-based; set-up: time infinity, dose 5 mg/kg, route intravenous; conditions: in vivo; procedure, shortened: as §4
# Zone of skin [21] = test: Half life in F344 rat skin assessed as total compound-derived radioactivity at 5 mg/kg, iv administered as single bolus dose […]; assay type: ADME, organism-based; set-up: dose 5 mg/kg, route intravenous; conditions: in vivo; procedure, shortened: as §1
# [22] = Tmax in F344 rat plasma at 5 mg/kg, iv administered as single bolus dose by HPLC method; assay type: ADME, organism-based; set-up: dose 5 mg/kg, route intravenous; procedure, shortened: as §6
# Liver [23] = test: Drug level in Long Evans rat liver assessed as low disposition of radioactivity per gram of tissue at 5 mg/kg, iv administered as single bolus dose measured 12 hrs postdose by autoradiography; assay type: ADME, organism-based; set-up: dose 5 mg/kg, route intravenous; conditions: in vivo; procedure, shortened: as §3
# Liver [24] = test: Drug level in Long Evans rat liver assessed as high disposition of radioactivity per gram of tissue at 5 mg/kg, iv administered as single bolus dose measured 12 hrs postdose by autoradiography; assay type: ADME, organism-based; set-up: dose 5 mg/kg, route intravenous; conditions: in vivo; procedure, shortened: as §3
smiles,measurement,setting,value
CCCCCOc1ccc(-c2ccc(-c3ccc([14C](=O)N[C@H]4C[C@@H](O)[C@@H](O)NC(=O)[C@@H]5[C@@H](O)[C@@H](C)CN5C(=O)[C@H]([C@@H](C)O)NC(=O)[C@H]([C@H](O)[C@@H](O)c5ccc(O)cc5)NC(=O)[C@@H]5C[C@@H](O)CN5C(=O)[C@H]([C@@H](C)O)NC4=O)cc3)cc2)cc1 [14C-ANIDULAFUNGIN],Tmax,Muscle tissue [1],30 min
same,Drug uptake,Muscle tissue [2],0.43 ugequiv
same,Drug uptake,Muscle tissue [3],1.17 ugequiv
same,Drug uptake,Lung [4],22.88 ugequiv
same,AUC,Zone of skin [5],190.73 ugequiv.hr/g
same,Cmax,[6],24200 ng/g
same,Drug uptake,Muscle tissue [7],1.39 ugequiv
same,Drug uptake,Blood,2.55 ugequiv
same,Cmax,Zone of skin [8],5.4 ugequiv/g
same,Drug uptake,Kidney [9],8.45 ugequiv
same,Drug uptake,Kidney [10],12.57 ugequiv
same,Drug uptake,Zone of skin [11],5.42 ugequiv
same,Drug uptake,Kidney [12],7.54 ugequiv
same,Cmax,[13],4020 ng/g
same,Drug uptake,Zone of skin [14],4.04 ugequiv
same,t1/2,Cerebrospinal fluid,53.8 h
same,Drug uptake,Lung [15],5.64 ugequiv
same,Drug uptake,Kidney [16],4.41 ugequiv
same,Cmax,Kidney [17],19.63 ugequiv/g
same,Cmax,[18],31100 ng/g
same,Tmax,[19],30 min
same,Drug uptake,Spleen,11.48 ugequiv
same,AUC,Liver [20],2656.38 ugequiv.hr/g
same,t1/2,Zone of skin [21],56.6 h
same,Tmax,[22],4.98 min
same,Drug uptake,Liver [23],15.03 ugequiv
same,Drug uptake,Liver [24],25.01 ugequiv
